Common to all, as to type: functional
For experiment [1], the species on record is Mus musculus. Kind of experiment: Effect on level of IFN-gamma secretion splenocytes in mice following treatment with 25 uM compound done for 72 hr at 37 degree C. The essentials:
(§1)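 Mouse spleen cells stimulated with concanavalin A in the presence of 25 µM test agent (acetate form) at 37 °C, 5% CO2 for 72 h. Cytokine levels (IL-4 or IFN-γ) in the culture supernatant measured by mouse ELISA kit. Reduction expressed relative to control. Means ± SEM of at least three independent experiments.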

The species named for experiment [2] is Mus musculus. Kind of experiment: Effect on level of IL-4 secretion in mice splenocytes following treatment with 25 uM compound done for 72 hr at 37 degree C. An outline of the steps: as §1
Experiment [3] is described as follows: Inhibitory concentration against proliferation of mouse splenocytes was determined by measuring mitochondrial dehydrogenase activity using MTT assay. The essentials: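 Mouse splenocyte proliferation measured by a 72 h MTT assay, with mitochondrial dehydrogenase activity of surviving cells as read-out. Test agents were in acetate form. Cyclosporin A was included as a comparator. IC50 taken as the concentration giving 50% inhibition.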
Background: Formazan colour is commonly taken as a measure of viable cells.

As usually defined, the IC50 is the concentration that inhibits the measured activity by half. Low readings indicate higher potency, high ones lower potency.

In the case of `OC[C@H]1N[C@H](CO)[C@H](O)C(O)[C@H]1O` (stereo not given in full), the Reduction in the experiment filed under Mus musculus [1] is given as 75.89%; in the experiment listed under Mus musculus [2] it was 69.2%. Moreover, it took 519 µM to reach half-maximal inhibition in experiment [3] (IC50).

For the compound `OC[C@@H]1N[C@@H](CO)[C@H](O)C(O)[C@H]1O` (stereo not given in full), the Reduction in the experiment listed under Mus musculus [1] came out at 51.6%; in the experiment filed under Mus musculus [2], 84.6%. In addition, the IC50 in experiment [3] was 272 µM.

Turning to `O=C(O)[C@H]1N[C@H](CO)[C@H](O)[C@H](O)[C@H]1O`, the Reduction was found to be 31.2% in the experiment filed under Mus musculus [1] and 30.8% in the experiment filed under Mus musculus [2]. Moreover, half-maximal inhibition in experiment [3] (IC50) was put at 340 µM.

As to `O=C(O)[C@H]1N[C@@H](CO)[C@H](O)[C@H](O)[C@H]1O`, the Reduction in the experiment listed under Mus musculus [1] was 24.2%; in the experiment listed under Mus musculus [2] it was 92.3%. This compound also yielded an IC50 in experiment [3] of 346 µM.

Take `OC[C@@H]1N[C@H](CO)[C@H](O)[C@@H](O)[C@H]1O`: the Reduction in the experiment filed under Mus musculus [1] came to 86.2%; in the experiment listed under Mus musculus [2] it was 92.3%. This compound also came in with an IC50 in experiment [3] of 332 µM.

Source of the values: ChEMBL document CHEMBL1139521, “Synthetic iminosugar derivatives as new potential immunosuppressive agents” (J Med Chem, 2005).
